Data reported in ChEMBL document CHEMBL1156833, “The discovery of MK-0674, an orally bioavailable cathepsin K inhibitor” (Bioorg Med Chem Lett, 2010).

Tests used:
[1] = Half life in po dosed rhesus monkey; assay type: ADME, organism-based, Macaca mulatta; conditions: in vivo
Method in brief: (§1)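 Pharmacokinetics in rats, rabbits and rhesus monkeys after oral dosing in 1% methocel vehicle. Half-life and oral bioavailability were derived from the plasma profiles.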

[2] = Half life in po dosed rabbit; assay type: ADME, organism-based, Oryctolagus cuniculus; conditions: in vivo; method in brief: as §1
[3] = species on record: Homo sapiens; test: Selectivity ratio of IC50 for human cathepsin B to IC50 for humanized rabbit cathepsin K
[4] = Decrease in bone resorption assessed as corrected bone resorption measured as ratio of bone resorption IC50 x humanized rabbit cathepsin K IC50 to rabbit cathepsin K IC50 equation; assay type: functional, tissue-based, Bone element
[5] = Oral bioavailability in rhesus monkey; assay type: ADME, organism-based, Macaca mulatta; conditions: in vivo; method in brief: as §1
[6] = Oral bioavailability in rat; assay type: ADME, organism-based; conditions: in vivo; method in brief: as §1
[7] = species on record: Homo sapiens; test: Selectivity ratio of IC50 for human cathepsin F to IC50 for humanized rabbit cathepsin K
[8] = Oral bioavailability in rabbit; assay type: ADME, organism-based, Oryctolagus cuniculus; conditions: in vivo; method in brief: as §1
[9] = biological target: Cathepsin K (Homo sapiens, UniProt P43235); test: Inhibition of humanized rabbit cathepsin K
[10] = species on record: Homo sapiens; test: Selectivity ratio of IC50 for human cathepsin S to IC50 for humanized rabbit cathepsin K
[11] = Metabolic stability in rabbit hepatocytes assessed as compound remaining; assay type: ADME, cell-based, Oryctolagus cuniculus, Hepatocyte
[12] = Half life in po dosed rat; assay type: ADME, organism-based; conditions: in vivo; method in brief: as §1
[13] = Metabolic stability in rhesus monkey hepatocytes assessed as compound remaining; assay type: ADME, cell-based, Macaca mulatta, Hepatocyte
[14] = test system: Hepatocyte; test: Metabolic stability in rat hepatocytes assessed as compound remaining; assay type: ADME, cell-based
[15] = species on record: Homo sapiens; test: Selectivity ratio of IC50 for human cathepsin L to IC50 for humanized rabbit cathepsin K
[16] = Oral bioavailability in squirrel monkey; assay type: ADME, organism-based; conditions: saimiri, in vivo
[17] = test system: Canis familiaris; test: Metabolic stability in dog at 25 mg/kg, po and 5 mg/kg, iv up to 24 hrs; assay type: ADME, organism-based, Canis lupus familiaris; conditions: in vivo
[18] = test system: Canis familiaris; test: (§2) Metabolic stability in dog assessed as formation ratio of (S)-N-(1-cyanocyclopropyl)-2-((S)-1-(4'-((R)-2,2-difluoro-1-hydroxyethyl)biphenyl-4-yl)-2,2,2-trifluoroethylamino)-4-fluoro-4-methylpentanamide to (S)-N-(1-cyanocyclopropyl)-2-((S)-1-(4'-((S)-2,2-difluoro-1-hydroxyethyl)biphenyl-4-yl)-2,2,2-trifluoroethylamino)-4-fluoro-4-methylpentanamide at 25 mg/kg, po and 5 mg/kg, iv; assay type: ADME, organism-based, Canis lupus familiaris; conditions: in vivo
[19] = test system: Hepatocyte; test: (§3) Metabolic stability in human hepatocytes assessed as formation ratio of (S)-N-(1-cyanocyclopropyl)-2-((S)-1-(4'-((R)-2,2-difluoro-1-hydroxyethyl)biphenyl-4-yl)-2,2,2-trifluoroethylamino)-4-fluoro-4-methylpentanamide to (S)-N-(1-cyanocyclopropyl)-2-((S)-1-(4'-((S)-2,2-difluoro-1-hydroxyethyl)biphenyl-4-yl)-2,2,2-trifluoroethylamino)-4-fluoro-4-methylpentanamide; assay type: ADME, cell-based
[20] = as §3, with “dog” for “human”; assay type: ADME, cell-based, Canis lupus familiaris, Hepatocyte
[21] = test system: Rattus norvegicus; test: Metabolic stability in rat at 25 mg/kg, po after up to 24 hrs; assay type: ADME, organism-based; parameters: dose 25 mg/kg, route oral; conditions: in vivo
[22] = test system: Rattus norvegicus; test: as §2, with “rat” for “dog”; assay type: ADME, organism-based; conditions: in vivo
[23] = test system: Hepatocyte; test: as §3, with “rat” for “human”; assay type: ADME, cell-based
[24] = as §3, with “rabbit” for “human”; assay type: ADME, cell-based, Oryctolagus cuniculus, Hepatocyte
[25] = test system: Rattus norvegicus; test: Metabolic stability in rat at 25 mg/kg, po and 5 mg/kg, iv up to 24 hrs; assay type: ADME, organism-based; conditions: in vivo
[26] = test system: Rattus norvegicus; test: Metabolic stability in rat assessed as conversion to (S)-N-(1-cyanocyclopropyl)-2-((S)-1-(4'-((R)-2,2-difluoro-1-hydroxyethyl)biphenyl-4-yl)-2,2,2-trifluoroethylamino)-4-fluoro-4-methylpentanamide at 25 mg/kg, po; assay type: ADME, organism-based; parameters: dose 25 mg/kg, route oral; conditions: in vivo

Structure (SMILES) | Ratio IC50 [3] | IC50 [4] [nM] | bioavailability [6] [%] | Ratio IC50 [7] | IC50 [9] [nM] | Ratio IC50 [10] | Ratio IC50 [15] | further results
CC(C)(F)C[C@H](N[C@@H](c1ccc(-c2ccc([C@H](O)C(F)F)cc2)cc1)C(F)(F)F)C(=O)NC1(C#N)CC1 | 1470 | 7 | 86 | 1600 | 0.4 | 197 | 14100 | half-life [1]: 6 h; half-life [2]: 8 h; bioavailability [5]: 139%; bioavailability [8]: 132%; Stability [11]: 70%; half-life [12]: 10 h; Stability [13]: 88%; Stability [14]: 94%
CC(C)(F)C[C@H](N[C@@H](c1ccc(-c2ccc(C3(C(N)=O)CC3)cc2)cc1)C(F)(F)F)C(=O)NC1(C#N)CC1 | 1560 | 12 | 8 | 2380 | 0.2 | 766 | 11100 | bioavailability [16]: 5%
CC(C)(F)C[C@H](N[C@@H](c1ccc(-c2ccc(C3(O)CC3)cn2)cc1)C(F)(F)F)C(=O)NC1(C#N)CC1 | 3640 | – | 7 | 2760 | 0.3 | 210 | 18000 | –
CC(C)(F)C[C@H](N[C@@H](c1ccc(-c2ccc(C(=O)C(F)F)cc2)cc1)C(F)(F)F)C(=O)NC1(C#N)CC1 | – | – | – | – | – | – | – | Stability [17]: Stable; Ratio [18]: 5; Ratio [19]: > 200; Ratio [20]: 5; Stability [21]: Stable; Ratio [22]: > 10; Ratio [23]: 24; Ratio [24]: 48; Stability [25]: Stable
CC(C)(F)C[C@H](N[C@@H](c1ccc(-c2ccc([C@@H](O)C(F)F)cc2)cc1)C(F)(F)F)C(=O)NC1(C#N)CC1 | 1160 | 10 | 122 | 1460 | 0.4 | 243 | 11900 | half-life [1]: 11 h; half-life [2]: 14 h; bioavailability [5]: 64%; bioavailability [8]: 70%; Stability [11]: 93%; half-life [12]: 7 h; Stability [13]: 93%; Stability [14]: 95%
CC(C)(F)C[C@H](N[C@@H](c1ccc(-c2ccc(C3(O)CC3)cc2)cc1)C(F)(F)F)C(=O)NC1(C#N)CC1 | 1420 | 13 | – | 1150 | 0.2 | 106 | 11000 | –
Cc1csc(-c2ccc([C@H](N[C@@H](CC(C)(C)F)C(=O)NC3(C#N)CC3)C(F)(F)F)cc2)n1 | 4040 | 14 | 10 | 1980 | 0.3 | 777 | 18800 | bioavailability [16]: 5%
CC(C)(F)C[C@H](N[C@@H](c1ccc(-c2ccc3ncccc3c2)cc1)C(F)(F)F)C(=O)NC1(C#N)CC1 | 3000 | 8 | – | – | 0.4 | 44 | 6020 | –
CC(C)(F)C[C@H](N[C@@H](c1ccc(-c2ccc(C3(C(N)=O)CC3)cn2)cc1)C(F)(F)F)C(=O)NC1(C#N)CC1 | 3920 | 35 | – | 3440 | 0.5 | 849 | 3700 | –
CC(C)(F)C[C@H](N[C@@H](c1ccc(-c2ccc(S(C)(=O)=O)cc2)cc1)C(F)(F)F)C(=O)NC1(C#N)CC1 [ODANACATIB] | 5170 | 5 | – | 3230 | 0.2 | 300 | 15000 | –
C[C@H](C(N)=O)c1ccc(-c2ccc([C@H](N[C@@H](CC(C)(C)F)C(=O)NC3(C#N)CC3)C(F)(F)F)cc2)cc1 | 1440 | 35 | – | 3590 | 0.2 | 693 | 21300 | –
[2H][C@@](O)(c1ccc(-c2ccc([C@H](N[C@@H](CC(C)(C)F)C(=O)NC3(C#N)CC3)C(F)(F)F)cc2)cc1)C(F)F | – | – | – | – | – | – | – | Stability [17]: Stable; Stability [21]: Stable; Stability [26]: Unstable; Stability [25]: Stable
[2H][C@](O)(c1ccc(-c2ccc([C@H](N[C@@H](CC(C)(C)F)C(=O)NC3(C#N)CC3)C(F)(F)F)cc2)cc1)C(F)F | – | – | – | – | – | – | – | Stability [17]: Stable; Stability [21]: Stable; Stability [26]: Unstable; Stability [25]: Stable
CC(C)(F)C[C@H](N[C@@H](c1ccc(-c2ccc(C(C)(C)O)cc2)cc1)C(F)(F)F)C(=O)NC1(C#N)CC1 | 2200 | 10 | 24 | 2410 | 0.2 | 715 | 28900 | half-life [12]: < 1 h
CC(C)(F)C[C@H](N[C@@H](c1ccc(-c2ccc(S(C)(=O)=O)nc2)cc1)C(F)(F)F)C(=O)NC1(C#N)CC1 | 725 | 8 | – | – | 2.6 | 28 | 1300 | –
